From ChEMBL document CHEMBL1944580, “Synthesis of novel sulfonamide-1,2,4-triazoles, 1,3,4-thiadiazoles and 1,3,4-oxadiazoles, as potential antibacterial and antifungal agents. Biological evaluation and conformational analysis studies” (2012)
In brackets after ≈: the same amount, converted by molar mass.

Tests used:
Fulvia fulva [1] = assay: Antifungal activity against Fulvia fulva treated for 72 hrs followed by sub-cultivated for 5 days by serial dilution method; format: functional
Outline: (§1)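 MFC obtained after the 72 h, 28 °C malt-broth microdilution (spore inoculum about 1.0 × 10^5 per well, compounds from 1 mg/ml DMSO). 2 µl was serially subcultured into 100 µl broth per well and incubated a further 5 days at 28 °C. MFC is the lowest concentration with no visible growth, taken as 99.5% killing of the original inoculum.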

Bacillus cereus [2] = assay: Antibacterial activity against Bacillus cereus clinical isolate treated for 24 hrs followed by sub-cultivated for 72 hrs by micro dilution method; format: functional
Outline: (§2)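 2 µl from each well was serially subcultured into 100 µl fresh broth per well and incubated a further 72 h. MBC is the lowest concentration with no visible growth, taken as 99.5% killing of the original inoculum. Streptomycin and ampicillin were the positive controls.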

Fulvia fulva [3] = assay: Antifungal activity against Fulvia fulva after 72 hrs by serial dilution method; format: functional
Outline: (§3)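 Modified microdilution MIC. Spores were washed from malt agar cultures with sterile 0.85% saline containing 0.1% Tween 80 and adjusted to about 1.0 × 10^5 per 100 µl well in malt broth. Compounds were dissolved in DMSO (1 mg/ml). Plates incubated 72 h at 28 °C. MIC is the lowest concentration with no visible growth under a binocular microscope. Bifonazole and ketoconazole were the references.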

Aspergillus flavus [4] = assay: Antifungal activity against Aspergillus flavus ATCC 9643 treated for 72 hrs followed by sub-cultivated for 5 days by serial dilution method; format: functional; outline: as §1
Staphylococcus aureus [5] = assay: Antibacterial activity against Staphylococcus aureus ATCC 6538 treated for 24 hrs followed by sub-cultivated for 72 hrs by micro dilution method; format: functional; outline: as §2
Escherichia coli [6] = assay: Antibacterial activity against Escherichia coli ATCC 35210 after 24 hrs by micro dilution method; format: functional; details: ATCC 35210, 24 h
Outline: (§4)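 Microdilution MIC in 96-well plates. Bacterial suspensions adjusted in sterile saline to 1.0 × 10^5 CFU/ml, giving 1.0 × 10^4 cfu per well in LB broth. Compounds tested at up to 1 mg/ml. Plates incubated 24 h. MIC taken as the lowest concentration with no visible growth under a binocular microscope. OD at 655 nm was also read against a blank and the positive control. Streptomycin and ampicillin were the positive controls.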

Penicillium ochrochloron [7] = assay: Antifungal activity against Penicillium ochrochloron ATCC 9112 after 72 hrs by serial dilution method; format: functional; details: ATCC 9112, 72 h; outline: as §3
Aspergillus fumigatus [8] = assay: Antifungal activity against Aspergillus fumigatus human isolate treated for 72 hrs followed by sub-cultivated for 5 days by serial dilution method; format: functional; outline: as §1
Pseudomonas aeruginosa [9] = assay: Antibacterial activity against Pseudomonas aeruginosa ATCC 27853 treated for 24 hrs followed by sub-cultivated for 72 hrs by micro dilution method; format: functional; outline: as §2
Staphylococcus aureus [10] = assay: Antibacterial activity against Staphylococcus aureus ATCC 6538 after 24 hrs by micro dilution method; format: functional; details: ATCC 6538, 24 h; outline: as §4
Aspergillus niger [11] = assay: Antifungal activity against Aspergillus niger ATCC 6275 treated for 72 hrs followed by sub-cultivated for 5 days by serial dilution method; format: functional; outline: as §1
Penicillium ochrochloron [12] = assay: Antifungal activity against Penicillium ochrochloron ATCC 9112 treated for 72 hrs followed by sub-cultivated for 5 days by serial dilution method; format: functional; outline: as §1
Micrococcus flavus [13] = assay: Antibacterial activity against Micrococcus flavus ATCC 10240 treated for 24 hrs followed by sub-cultivated for 72 hrs by micro dilution method; format: functional; outline: as §2
Trichoderma viride [14] = assay: Antifungal activity against Trichoderma viride IAM 5061 treated for 72 hrs followed by sub-cultivated for 5 days by serial dilution method; format: functional; outline: as §1
Salmonella typhimurium [15] = assay: Antibacterial activity against Salmonella Typhimurium ATCC 13311 treated for 24 hrs followed by sub-cultivated for 72 hrs by micro dilution method; format: functional, Salmonella enterica subsp. enterica serovar Typhimurium; details: Salmonella enterica; outline: as §2
Enterobacter cloacae [16] = assay: Antibacterial activity against Enterobacter cloacae human isolate treated for 24 hrs followed by sub-cultivated for 72 hrs by micro dilution method; format: functional; outline: as §2
Aspergillus versicolor [17] = assay: Antifungal activity against Aspergillus versicolor ATCC 11730 after 72 hrs by serial dilution method; format: functional; details: ATCC 11730, 72 h; outline: as §3
Enterobacter cloacae [18] = assay: Antibacterial activity against Enterobacter cloacae human isolate after 24 hrs by micro dilution method; format: functional; outline: as §4
Talaromyces funiculosus [19] = assay: Antifungal activity against Penicillium funiculosum ATCC 36839 treated for 72 hrs followed by sub-cultivated for 5 days by serial dilution method; format: functional; outline: as §1
Salmonella typhimurium [20] = assay: Antibacterial activity against Salmonella Typhimurium ATCC 13311 after 24 hrs by micro dilution method; format: functional, Salmonella enterica subsp. enterica serovar Typhimurium; details: Salmonella enterica, ATCC 13311, 24 h; outline: as §4
Pseudomonas aeruginosa [21] = assay: Antibacterial activity against Pseudomonas aeruginosa ATCC 27853 after 24 hrs by micro dilution method; format: functional; details: ATCC 27853, 24 h; outline: as §4
Talaromyces funiculosus [22] = assay: Antifungal activity against Penicillium funiculosum ATCC 36839 after 72 hrs by serial dilution method; format: functional; details: ATCC 36839, 72 h; outline: as §3
Bacillus cereus [23] = assay: Antibacterial activity against Bacillus cereus clinical isolate after 24 hrs by micro dilution method; format: functional; outline: as §4
Trichoderma viride [24] = assay: Antifungal activity against Trichoderma viride IAM 5061 after 72 hrs by serial dilution method; format: functional; details: IAM 5061, 72 h; outline: as §3
Aspergillus flavus [25] = assay: Antifungal activity against Aspergillus flavus ATCC 9643 after 72 hrs by serial dilution method; format: functional; details: ATCC 9643, 72 h; outline: as §3
Aspergillus versicolor [26] = assay: Antifungal activity against Aspergillus versicolor ATCC 11730 treated for 72 hrs followed by sub-cultivated for 5 days by serial dilution method; format: functional; outline: as §1
Escherichia coli [27] = assay: Antibacterial activity against Escherichia coli ATCC 35210 treated for 24 hrs followed by sub-cultivated for 72 hrs by micro dilution method; format: functional; outline: as §2
Listeria monocytogenes [28] = assay: Antibacterial activity against Listeria monocytogenes NCTC 7973 treated for 24 hrs followed by sub-cultivated for 72 hrs by micro dilution method; format: functional; outline: as §2
Micrococcus flavus [29] = assay: Antibacterial activity against Micrococcus flavus ATCC 10240 after 24 hrs by micro dilution method; format: functional; details: ATCC 10240, 24 h; outline: as §4
Aspergillus niger [30] = assay: Antifungal activity against Aspergillus niger ATCC 6275 after 72 hrs by serial dilution method; format: functional; details: ATCC 6275, 72 h; outline: as §3
Aspergillus fumigatus [31] = assay: Antifungal activity against Aspergillus fumigatus human isolate after 72 hrs by serial dilution method; format: functional; outline: as §3
Listeria monocytogenes [32] = assay: Antibacterial activity against Listeria monocytogenes NCTC 7973 after 24 hrs by micro dilution method; format: functional; details: NCTC 7973, 24 h; outline: as §4

Compound | MFC (Fulvia fulva [1]) | MBC (Bacillus cereus [2]) | MIC (Fulvia fulva [3]) | MFC (Aspergillus flavus [4]) | MBC (Staphylococcus aureus [5]) | MIC (Escherichia coli [6]) | MIC (Penicillium ochrochloron [7]) | MFC (Aspergillus fumigatus [8]) | MBC (Pseudomonas aeruginosa [9]) | MIC (Staphylococcus aureus [10]) | MFC (Aspergillus niger [11]) | MFC (Penicillium ochrochloron [12]) | MBC (Micrococcus flavus [13]) | MFC (Trichoderma viride [14]) | MBC (Salmonella typhimurium [15]) | MBC (Enterobacter cloacae [16]) | MIC (Aspergillus versicolor [17]) | MIC (Enterobacter cloacae [18]) | MFC (Talaromyces funiculosus [19]) | MIC (Salmonella typhimurium [20]) | further results
COc1cc(Cc2n[nH]c(=S)n2C(C)C)c(S(=O)(=O)N(C)C)cc1OC | 250 µM (≈ 100 µg/mL) | 500 µM (≈ 200 µg/mL) | 250 µM (≈ 100 µg/mL) | 380 µM (≈ 152 µg/mL) | 380 µM (≈ 152 µg/mL) | 630 µM (≈ 252 µg/mL) | 130 µM (≈ 52.1 µg/mL) | 250 µM (≈ 100 µg/mL) | 630 µM (≈ 252 µg/mL) | 380 µM (≈ 152 µg/mL) | 380 µM (≈ 152 µg/mL) | 380 µM (≈ 152 µg/mL) | 630 µM (≈ 252 µg/mL) | 30 µM (≈ 12 µg/mL) | 630 µM (≈ 252 µg/mL) | 630 µM (≈ 252 µg/mL) | 130 µM (≈ 52.1 µg/mL) | 630 µM (≈ 252 µg/mL) | 250 µM (≈ 100 µg/mL) | 630 µM (≈ 252 µg/mL) | MIC (Pseudomonas aeruginosa [21]): 630 µM (≈ 252 µg/mL); MIC (Talaromyces funiculosus [22]): 130 µM (≈ 52.1 µg/mL); MIC (Bacillus cereus [23]): 250 µM (≈ 100 µg/mL); MIC (Trichoderma viride [24]): 10 µM (≈ 4.01 µg/mL); MIC (Aspergillus flavus [25]): 130 µM (≈ 52.1 µg/mL); MFC (Aspergillus versicolor [26]): 380 µM (≈ 152 µg/mL); MBC (Escherichia coli [27]): 630 µM (≈ 252 µg/mL); MBC (Listeria monocytogenes [28]): 630 µM (≈ 252 µg/mL); MIC (Micrococcus flavus [29]): 630 µM (≈ 252 µg/mL); MIC (Aspergillus niger [30]): 130 µM (≈ 52.1 µg/mL); MIC (Aspergillus fumigatus [31]): 130 µM (≈ 52.1 µg/mL); MIC (Listeria monocytogenes [32]): 630 µM (≈ 252 µg/mL)
CCCNc1nnc(Cc2cc(OC)c(OC)cc2S(=O)(=O)N(C)C)s1 | 130 µM (≈ 52.1 µg/mL) | 500 µM (≈ 200 µg/mL) | 60 µM (≈ 24 µg/mL) | 250 µM (≈ 100 µg/mL) | 500 µM (≈ 200 µg/mL) | 250 µM (≈ 100 µg/mL) | 130 µM (≈ 52.1 µg/mL) | 250 µM (≈ 100 µg/mL) | 500 µM (≈ 200 µg/mL) | 500 µM (≈ 200 µg/mL) | 130 µM (≈ 52.1 µg/mL) | 250 µM (≈ 100 µg/mL) | 500 µM (≈ 200 µg/mL) | 130 µM (≈ 52.1 µg/mL) | 500 µM (≈ 200 µg/mL) | 500 µM (≈ 200 µg/mL) | 250 µM (≈ 100 µg/mL) | 500 µM (≈ 200 µg/mL) | 250 µM (≈ 100 µg/mL) | 250 µM (≈ 100 µg/mL) | MIC (Pseudomonas aeruginosa [21]): 500 µM (≈ 200 µg/mL); MIC (Talaromyces funiculosus [22]): 130 µM (≈ 52.1 µg/mL); MIC (Bacillus cereus [23]): 250 µM (≈ 100 µg/mL); MIC (Trichoderma viride [24]): 60 µM (≈ 24 µg/mL); MIC (Aspergillus flavus [25]): 130 µM (≈ 52.1 µg/mL); MFC (Aspergillus versicolor [26]): 500 µM (≈ 200 µg/mL); MBC (Escherichia coli [27]): 250 µM (≈ 100 µg/mL); MBC (Listeria monocytogenes [28]): 500 µM (≈ 200 µg/mL); MIC (Micrococcus flavus [29]): 250 µM (≈ 100 µg/mL); MIC (Aspergillus niger [30]): 60 µM (≈ 24 µg/mL); MIC (Aspergillus fumigatus [31]): 130 µM (≈ 52.1 µg/mL); MIC (Listeria monocytogenes [32]): 500 µM (≈ 200 µg/mL)
CCCCNc1nnc(Cc2cc(OC)c(OC)cc2S(=O)(=O)N(C)C)s1 | 120 µM (≈ 49.7 µg/mL) | 240 µM (≈ 99.5 µg/mL) | 60 µM (≈ 24.9 µg/mL) | 240 µM (≈ 99.5 µg/mL) | 480 µM (≈ 199 µg/mL) | 480 µM (≈ 199 µg/mL) | 120 µM (≈ 49.7 µg/mL) | 240 µM (≈ 99.5 µg/mL) | 480 µM (≈ 199 µg/mL) | 480 µM (≈ 199 µg/mL) | 120 µM (≈ 49.7 µg/mL) | 240 µM (≈ 99.5 µg/mL) | 480 µM (≈ 199 µg/mL) | 120 µM (≈ 49.7 µg/mL) | 240 µM (≈ 99.5 µg/mL) | 240 µM (≈ 99.5 µg/mL) | 120 µM (≈ 49.7 µg/mL) | 240 µM (≈ 99.5 µg/mL) | 240 µM (≈ 99.5 µg/mL) | 240 µM (≈ 99.5 µg/mL) | MIC (Pseudomonas aeruginosa [21]): 480 µM (≈ 199 µg/mL); MIC (Talaromyces funiculosus [22]): 120 µM (≈ 49.7 µg/mL); MIC (Bacillus cereus [23]): 240 µM (≈ 99.5 µg/mL); MIC (Trichoderma viride [24]): 60 µM (≈ 24.9 µg/mL); MIC (Aspergillus flavus [25]): 120 µM (≈ 49.7 µg/mL); MFC (Aspergillus versicolor [26]): 240 µM (≈ 99.5 µg/mL); MBC (Escherichia coli [27]): 480 µM (≈ 199 µg/mL); MBC (Listeria monocytogenes [28]): 480 µM (≈ 199 µg/mL); MIC (Micrococcus flavus [29]): 240 µM (≈ 99.5 µg/mL); MIC (Aspergillus niger [30]): 60 µM (≈ 24.9 µg/mL); MIC (Aspergillus fumigatus [31]): 120 µM (≈ 49.7 µg/mL); MIC (Listeria monocytogenes [32]): 240 µM (≈ 99.5 µg/mL)
